Experiments:
[1] = biological target: T1, Tubulin (Homo sapiens) (UniProt P68371+Q9H4B7+P0DPH7+P68366+Q13509+Q71U36+P04350+Q3ZCM7+P07437+P68363+Q9BQE3+Q6PEY2+Q13885+Q9BVA1+Q9BUF5); assay: Stabilization of microtubules in human QBI293 cells assessed as fold change in acetylated tubulin levels at 10 uM after 4 hrs by ELISA relative to cevipabulin; type: cell-based
[2] = biological target: T1, Tubulin (Homo sapiens); assay: Stabilization of microtubules in human QBI293 cells assessed as fold change in acetylated tubulin levels at 1 uM after 4 hrs by ELISA relative to DMSO; type: cell-based
In short: (§1)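 QBI293 cells were grown in DMEM with 10% FBS, 2 mM L-glutamine and penicillin/streptomycin, then plated at 6 × 10^5 cells/well and left overnight. Medium was replaced with fresh medium holding vehicle (DMSO) or compound, and cells were incubated 4 h. Whole-cell extract supernatants were protein-normalized by BCA assay. AcTub and α-tubulin were quantified by ELISA against standard curves. Values are fold-change over DMSO, analysed by one-way ANOVA.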

[3] = biological target: T1, Tubulin (Homo sapiens); assay: Stabilization of microtubules in human QBI293 cells assessed as fold change in acetylated tubulin levels at 1 uM after 4 hrs by ELISA relative to cevipabulin; type: cell-based
[4] = biological target: T1, Tubulin (Homo sapiens); assay: Stabilization of microtubules in human QBI293 cells assessed as increase in acetylated tubulin levels after 4 hrs by ELISA; type: cell-based
In short: (§2)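 QBI293 cells are grown in DMEM with 10% FBS, 2 mM L-glutamine and penicillin/streptomycin, plated at 6 × 10^5 cells/well and incubated overnight. […] Acetyl- and total α-tubulin in whole-cell extract supernatants are measured by ELISA against standard curves, with protein by BCA. Values are fold-change over DMSO; AcTub is also given relative to 100 nM cevipabulin positive control. Significance is by one-way ANOVA.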

[5] = biological target: T1, Tubulin (Homo sapiens); assay: Stabilization of microtubules in human QBI293 cells assessed as fold change in alpha tubulin levels at 1 uM after 4 hrs by ELISA relative to DMSO; type: cell-based; in short: as §1
[6] = biological target: T1, Tubulin (Homo sapiens); assay: Stabilization of microtubules in human QBI293 cells assessed as fold change in alpha tubulin levels at 10 uM after 4 hrs by ELISA relative to DMSO; type: cell-based; in short: as §1
[7] = biological target: T1, Tubulin (Homo sapiens); assay: Stabilization of microtubules in human QBI293 cells assessed as fold change in acetylated tubulin levels at 10 uM after 4 hrs by ELISA relative to DMSO; type: cell-based; in short: as §1
[8] = n-octanol-water distribution coefficient, log D of the compound at pH 7.4 by shake flask method; type: physicochemical; details: n-octanol/water, read-out: logD
In short: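 Distribution coefficient between n-octanol and water at pH 7.4, measured by shake-flask method.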

[9] = biological target: T1, Tubulin (Homo sapiens); assay: Stabilization of microtubules in human QBI293 cells assessed as decrease in alpha-tubulin levels at 1 to 10 uM after 4 hrs by ELISA relative to control; type: cell-based; parameters: scale not given: the % may be the effect or the level left; details: dose 1-10 µM; in short: as §2

Row | SMILES | fold change (FC) [1] | fold change (FC) [2] | fold change (FC) [3] | Activity [4] | fold change (FC) [5] | fold change (FC) [6] | fold change (FC) [7] | logD [8] | Activity [9] [%]
1 | C[C@H](Nc1c(-c2c(F)cc([N+](=O)[O-])cc2F)c(Cl)nc2ncnn12)C(F)(F)F | 1.23 | 3.24 | 0.6 | Dose-dependent effect | 0.96 | 0.94 | 6.65 |  | 
2 | CC(C)[C@@H](C)Nc1c(-c2ccccc2F)c(Cl)nc2ncnn12 | 0.43 | 0.95 | 0.2 |  | 1 | 1.04 | 2.1 | 2.95 | 
3 | CC(C)[C@@H](C)Nc1c(-c2ccc(C#N)cc2F)c(Cl)nc2ncnn12 (stereo in doubt; 67) |  |  |  |  |  |  |  | 2.9 | 
4 | Cc1cc(F)c(-c2c(Cl)nc3ncnn3c2N[C@@H](C)C(F)(F)F)c(F)c1 | 0.48 | 1.62 | 0.28 |  | 0.99 | 0.78 | 2.73 |  | > 15
5 | Fc1cc(F)c(-c2c(Cl)nc3ncnn3c2N2CCC2)c(F)c1 | 0.32 | 0.98 | 0.26 | Dose-dependent effect | 0.96 | 1.17 | 1.22 |  | 
6 | C[C@H](Nc1c(-c2c(F)cc(Cl)cc2F)c(Cl)nc2ncnn12)C(F)(F)F | 0.7 | 1.88 | 0.31 |  | 0.93 | 0.81 | 4.28 |  | > 15
7 | C[C@H](Nc1c(-c2c(F)cc(C(F)(F)F)cc2F)c(Cl)nc2ncnn12)C(F)(F)F | 0.16 | 1.09 | 0.13 | Dose-dependent effect | 1.06 | 1.02 | 1.39 |  | 
8 | C[C@H](Nc1c(-c2c(F)cc(OCCCO)cc2F)c(Cl)nc2ncnn12)C(F)(F)F |  |  |  |  |  |  |  |  | > 15
9 | Fc1cc(F)c(-c2c(Cl)nc3ncnn3c2N2CCCC2)c(F)c1 | 0.16 | 1.14 | 0.07 | Dose-dependent effect | 1.12 | 1.18 | 2.74 |  | 
10 | C[C@@H](Nc1c(-c2ccc(C#N)cc2F)c(Cl)nc2ncnn12)C(C)(C)C | 1.24 | 4.41 | 0.71 |  | 0.86 | 0.93 | 7.67 | 2.86 | 
11 | C[C@H](Nc1c(-c2ccc(F)cc2)c(Cl)nc2ncnn12)C(F)(F)F | 0.16 | 1.05 | 0.07 | Dose-dependent effect | 1.04 | 1.13 | 2.41 |  | 
12 | Fc1cc(F)c(-c2c(Cl)nc3ncnn3c2N2CCCCC2)c(F)c1 | 0.33 | 2.21 | 0.13 | Dose-dependent effect | 1.23 | 1.2 | 5.84 |  | 
13 | CSc1cc(F)c(-c2c(Cl)nc3ncnn3c2N[C@@H](C)C(F)(F)F)c(F)c1 | 0.35 | 1.75 | 0.27 |  | 0.88 | 0.56 | 2.23 |  | > 15
14 | CC(CF)Nc1c(-c2c(F)cc(F)cc2F)c(Cl)nc2ncnn12 (stereo not drawn) | 0.35 | 1.32 | 0.3 | Dose-dependent effect | 0.92 | 1.09 | 1.5 |  | 
15 | C[C@H](Nc1c(-c2c(F)cc(O)cc2F)c(Cl)nc2ncnn12)C(F)(F)F | 0.77 | 1.22 | 0.23 |  | 0.84 | 0.57 | 4.11 |  | > 15
